Reference: ChEMBL document CHEMBL1146514, “New peptaibols from Mycogone cervina” (J Nat Prod, 2004)
≈ marks a conversion by molar mass, not a printed value. Calls of active or inactive are those of the source. The calls are words filed in the database; no cut-off is given here. Where a SMILES comes first, the peptide text is derived from it. [ ]: non-standard residue; d: D form. The star is where a group is joined. X1 = CC(=O)OC[C@H](CC(C)C)N*; Aib = CC(C)(N)C(=O)O

Key:
Bacillus subtilis = experiment: Antimicrobial activity against Bacillus subtilis ATCC 6633 at 100 ug/disk after 24 hrs by standard disk assay; format: functional; settings: ATCC 6633, 24 h, read-out: IZ
Method in brief: (§1)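 Bacteria grown on nutrient agar at 37 °C. Test plates seeded with 5×10^5 cells per mL. Compound loaded onto 6 mm filter disks placed on the agar. Inhibition zone diameters read after 24 h.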

Brevibacillus brevis = experiment: Antimicrobial activity against Bacillus brevis ATCC 9999 at 100 ug/disk after 24 hrs by standard disk assay; format: functional; settings: ATCC 9999, 24 h, read-out: IZ; method in brief: as §1
Micrococcus luteus = experiment: Antimicrobial activity against Micrococcus luteus ATCC 21415 at 100 ug/disk after 24 hrs by standard disk assay; format: functional; settings: ATCC 21415, 24 h, read-out: IZ; method in brief: as §1
L1210 [1] = experiment: Cytotoxicity against mouse L1210 cells; format: functional, cell-based
Method in brief: (§2)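 Cells were grown and assayed in RPMI 1640 medium, and the IC50 was reported.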

[2] = Cytotoxicity against human COLO320 cells; format: functional, cell-based; settings: COLO 320; method in brief: as §2
L1210 [3] = experiment: Cytotoxicity against mouse L1210 cells at 100 ug/ml; format: functional, cell-based

Row | Structure (SMILES) | zone of inhibition at 100 µg/disc (Bacillus subtilis) | zone of inhibition at 100 µg/disc (Brevibacillus brevis) | zone of inhibition at 100 µg/disc (Micrococcus luteus) | IC50 (L1210 [1]) | IC50 [2] | Activity (L1210 [3])
1 | CC(=O)N[C@@H](CC(C)C)C(=O)NC(C)(C)C(=O)N1CCC[C@H]1C(=O)NC(C)(C)C(=O)N[C@@H](CC(C)C)C(=O)NC(C)(C)C(=O)N1CCC[C@H]1C(=O)N[C@@H](C)C(=O)NC(C)(C)C(=O)N1CCC[C@H]1C(=O)N[C@H](C(=O)N[C@H](COC(C)=O)CC(C)C)C(C)C (Ac-L[Aib]P[Aib]L[Aib]PA[Aib]PV-X1) | 11 mm | 10 mm | 16 mm | 32 µg/mL (≈ 26 µM) | 40 µg/mL (≈ 32.5 µM) | 
2 | CC(=O)N[C@@H](CC(C)C)C(=O)NC(C)(C)C(=O)N1CCC[C@H]1C(=O)NC(C)(C)C(=O)N[C@@H](CC(C)C)C(=O)NC(C)(C)C(=O)N1CCC[C@H]1C(=O)N[C@@H](C)C(=O)NC(C)(C)C(=O)N1CCC[C@H]1C(=O)N[C@H](C(=O)N[C@H](CO)CC(C)C)C(C)C [CERVININ] | 8 mm | 7 mm | 15 mm |  | 80 µg/mL (≈ 67.4 µM) | inactive
